The text below walks through data of ChEMBL document CHEMBL3352570, “ST7612AA1, a thioacetate-ω(γ-lactam carboxamide) derivative selected from a novel generation of oral HDAC inhibitors” (J Med Chem, 2014).

Activity calls are given as the source filed them. No cut-off for these calls is given here.

Series [1] concerns the target T1, Histone deacetylase 1 (Homo sapiens, UniProt Q13547). Kind of series: Inhibition of HDAC1 (unknown origin) using fluorogenic tetrapeptide RHKK(Ac) substrate by fluorescence assay.
For series [2], the target named is T2, Histone deacetylase 3 (Homo sapiens, UniProt O15379). Put plainly: Inhibition of HDAC3 (unknown origin) using fluorogenic tetrapeptide RHKK(Ac) substrate by fluorescence assay.
T2 sequence (O15379 whole entry): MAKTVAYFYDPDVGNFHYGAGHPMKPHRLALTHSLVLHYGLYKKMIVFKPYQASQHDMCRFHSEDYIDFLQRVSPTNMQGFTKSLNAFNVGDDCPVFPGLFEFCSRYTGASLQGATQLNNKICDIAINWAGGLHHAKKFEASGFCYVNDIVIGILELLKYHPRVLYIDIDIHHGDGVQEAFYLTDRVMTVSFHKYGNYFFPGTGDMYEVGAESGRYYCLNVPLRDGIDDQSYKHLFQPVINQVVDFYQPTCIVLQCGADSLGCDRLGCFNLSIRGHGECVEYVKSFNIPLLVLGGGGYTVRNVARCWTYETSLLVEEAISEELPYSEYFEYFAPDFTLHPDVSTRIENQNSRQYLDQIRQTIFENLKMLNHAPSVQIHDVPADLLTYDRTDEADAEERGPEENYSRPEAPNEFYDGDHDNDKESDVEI
Series [3] deals with T3, Polyamine deacetylase HDAC10 (Homo sapiens, UniProt Q969S8).
T3 sequence (Q969S8 whole entry): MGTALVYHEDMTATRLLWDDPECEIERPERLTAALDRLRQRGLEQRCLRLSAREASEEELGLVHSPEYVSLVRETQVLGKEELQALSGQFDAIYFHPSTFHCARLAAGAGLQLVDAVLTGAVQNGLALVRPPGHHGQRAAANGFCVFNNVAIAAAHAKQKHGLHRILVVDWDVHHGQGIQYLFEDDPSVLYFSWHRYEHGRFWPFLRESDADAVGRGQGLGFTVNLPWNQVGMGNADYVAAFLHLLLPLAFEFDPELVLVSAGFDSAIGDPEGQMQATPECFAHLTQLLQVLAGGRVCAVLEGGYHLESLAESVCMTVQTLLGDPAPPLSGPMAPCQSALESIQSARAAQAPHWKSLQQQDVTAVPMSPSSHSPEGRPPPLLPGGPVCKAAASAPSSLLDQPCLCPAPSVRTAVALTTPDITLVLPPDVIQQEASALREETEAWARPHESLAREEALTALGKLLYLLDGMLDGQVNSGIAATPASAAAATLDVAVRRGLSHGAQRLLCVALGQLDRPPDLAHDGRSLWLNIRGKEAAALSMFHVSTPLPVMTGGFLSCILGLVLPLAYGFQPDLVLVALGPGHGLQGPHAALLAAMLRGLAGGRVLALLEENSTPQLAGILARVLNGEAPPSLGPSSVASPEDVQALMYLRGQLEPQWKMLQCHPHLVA
Put plainly: Inhibition of HDAC10 (unknown origin) using fluorogenic tetrapeptide RHKK(Ac) substrate by fluorescence assay.

Series [4] has as its target T4, Histone deacetylase 11 (Homo sapiens, UniProt Q96DB2).
T4 sequence (Q96DB2 whole entry): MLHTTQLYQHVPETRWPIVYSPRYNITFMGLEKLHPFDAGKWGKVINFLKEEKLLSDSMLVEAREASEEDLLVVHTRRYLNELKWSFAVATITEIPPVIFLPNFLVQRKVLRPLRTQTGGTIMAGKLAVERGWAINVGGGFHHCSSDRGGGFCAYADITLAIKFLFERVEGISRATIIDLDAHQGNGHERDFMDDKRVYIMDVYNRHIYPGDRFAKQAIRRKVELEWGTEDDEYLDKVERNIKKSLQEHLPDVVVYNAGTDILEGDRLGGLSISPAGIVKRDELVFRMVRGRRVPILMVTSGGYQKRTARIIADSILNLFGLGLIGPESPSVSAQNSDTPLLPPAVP
Kind of series: Inhibition of HDAC11 (unknown origin) using fluorogenic tetrapeptide RHKK(Ac) substrate by fluorescence assay.

Series [5] deals with Histone deacetylase 2 (Homo sapiens, UniProt Q92769). Put plainly: Inhibition of HDAC2 (unknown origin) using fluorogenic tetrapeptide RHKK(Ac) substrate at <50 uM by fluorescence assay. A digest of the protocol:
(§1)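 Fluorogenic assay with the tetrapeptide RHKK(Ac) substrate (p53 residues 379–382) at 50 μM.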

Series [6] has as its target T5, Histone deacetylase 8 (Homo sapiens) (UniProt Q9BY41).
T5 sequence (whole entry): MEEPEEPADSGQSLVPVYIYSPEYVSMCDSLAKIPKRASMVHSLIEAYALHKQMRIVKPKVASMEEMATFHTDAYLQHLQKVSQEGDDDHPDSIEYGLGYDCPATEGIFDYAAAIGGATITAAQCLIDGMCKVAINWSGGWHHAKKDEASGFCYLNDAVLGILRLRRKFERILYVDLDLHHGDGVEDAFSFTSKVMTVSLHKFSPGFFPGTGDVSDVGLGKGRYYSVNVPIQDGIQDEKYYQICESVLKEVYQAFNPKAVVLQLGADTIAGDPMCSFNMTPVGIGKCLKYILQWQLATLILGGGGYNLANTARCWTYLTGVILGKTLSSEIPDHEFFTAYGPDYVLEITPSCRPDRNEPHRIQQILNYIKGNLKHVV
Kind of series: Inhibition of HDAC8 (unknown origin) using fluorogenic tetrapeptide RHK(Ac)K(Ac) substrate at <50 uM by fluorescence assay. A digest of the protocol: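 The HDAC8 assay used the diacetylated fluorogenic substrate RHK(Ac)K(Ac) at 50 μM.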

Series [7] deals with T6, Protein deacetylase HDAC6 (Homo sapiens) (UniProt Q9UBN7).
T6 sequence (whole entry): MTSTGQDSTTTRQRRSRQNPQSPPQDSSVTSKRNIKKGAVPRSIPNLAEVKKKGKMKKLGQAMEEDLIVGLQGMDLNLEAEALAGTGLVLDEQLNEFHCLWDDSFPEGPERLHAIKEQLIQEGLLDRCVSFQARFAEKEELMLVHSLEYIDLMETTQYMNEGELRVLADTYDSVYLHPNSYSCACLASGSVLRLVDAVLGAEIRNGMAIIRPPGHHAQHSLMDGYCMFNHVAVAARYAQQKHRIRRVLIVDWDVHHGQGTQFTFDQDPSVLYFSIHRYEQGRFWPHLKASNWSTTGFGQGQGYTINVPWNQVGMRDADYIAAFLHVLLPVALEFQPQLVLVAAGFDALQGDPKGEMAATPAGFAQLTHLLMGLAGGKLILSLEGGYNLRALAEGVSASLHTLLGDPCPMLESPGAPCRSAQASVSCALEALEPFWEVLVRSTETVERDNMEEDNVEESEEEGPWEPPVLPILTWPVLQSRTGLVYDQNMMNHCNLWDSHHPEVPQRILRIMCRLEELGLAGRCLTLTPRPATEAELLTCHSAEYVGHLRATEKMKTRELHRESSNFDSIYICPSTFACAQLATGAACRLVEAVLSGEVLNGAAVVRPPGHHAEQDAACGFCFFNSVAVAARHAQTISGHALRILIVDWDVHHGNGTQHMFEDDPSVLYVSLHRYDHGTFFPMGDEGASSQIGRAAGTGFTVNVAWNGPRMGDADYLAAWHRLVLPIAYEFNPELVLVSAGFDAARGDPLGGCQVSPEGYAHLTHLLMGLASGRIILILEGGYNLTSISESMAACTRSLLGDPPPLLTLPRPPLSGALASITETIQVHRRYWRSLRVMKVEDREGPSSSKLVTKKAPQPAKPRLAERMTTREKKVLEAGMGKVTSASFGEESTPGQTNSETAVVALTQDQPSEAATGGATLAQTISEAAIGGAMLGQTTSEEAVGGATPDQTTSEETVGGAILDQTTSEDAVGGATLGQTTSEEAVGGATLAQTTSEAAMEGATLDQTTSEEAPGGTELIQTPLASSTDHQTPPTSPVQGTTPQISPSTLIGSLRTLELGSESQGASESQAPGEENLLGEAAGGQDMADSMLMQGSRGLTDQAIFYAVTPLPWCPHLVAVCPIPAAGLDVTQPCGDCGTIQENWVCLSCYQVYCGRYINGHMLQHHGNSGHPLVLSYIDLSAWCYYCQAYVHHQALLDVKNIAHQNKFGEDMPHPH
Put plainly: Inhibition of HDAC6 (unknown origin) using fluorogenic tetrapeptide RHKK(Ac) substrate at <50 uM by fluorescence assay. The method, boiled down: as §1

Series [8] can be described thus: Solubility of the compound in water. The class given is physicochemical.
Series [9] deals with T7, Protein deacetylase HDAC6 (Homo sapiens, UniProt Q9UBN7).
T7 sequence (Q9UBN7 whole entry): T6 sequence (whole entry)
Kind of series: Inhibition of HDAC6 (unknown origin) using fluorogenic tetrapeptide RHKK(Ac) substrate by fluorescence assay.

Series [10] deals with T1, Histone deacetylase 1. Put plainly: Inhibition of HDAC1 (unknown origin) using fluorogenic tetrapeptide RHKK(Ac) substrate at <50 uM by fluorescence assay. The method, boiled down:
as §1

Series [11] has as its target T8, Polyamine deacetylase HDAC10 (Homo sapiens) (UniProt Q969S8).
T8 sequence (whole entry): T3 sequence (Q969S8 whole entry)
Kind of series: Inhibition of HDAC10 (unknown origin) using fluorogenic tetrapeptide RHKK(Ac) substrate at <50 uM by fluorescence assay. A digest of the protocol:
as §1

The target in series [12] is T9, Histone deacetylase 8 (Homo sapiens, UniProt Q9BY41).
T9 sequence (Q9BY41 whole entry): T5 sequence (whole entry)
Put plainly: Inhibition of HDAC8 (unknown origin) using fluorogenic tetrapeptide RHK(Ac)K(Ac) substrate by fluorescence assay.

In series [13] the target is T2, Histone deacetylase 3. Put plainly: Inhibition of HDAC3 (unknown origin) using fluorogenic tetrapeptide RHKK(Ac) substrate at <50 uM by fluorescence assay. A digest of the protocol:
as §1

Series [14] deals with NCI-H460. Kind of series: Cytotoxicity against human NCI-H460 cells after 24 hrs by SRB assay. As to conditions: NCI-H460, 24 h. The class given is functional, cell-based. A digest of the protocol:
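NCI-H460 cells were grown in RPMI-1640 with L-glutamine, 10% heat-inactivated FCS and 50 μg/mL gentamicin. Cells were seeded at about 10% confluence and allowed to recover for 24 h. They were exposed to varying concentrations for 24 h, washed, then cultured a further 48 h. Surviving cells were measured by SRB. IC50 is the 50% reduction in cell number versus vehicle, from dose–response curve fitting; means of at least three experiments.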

Series [15] can be described thus: Cytotoxicity against human HCT116 cells after 24 hrs by SRB assay. The class given is functional, cell-based. The following applies: HCT-116, 24 h. The method, boiled down:
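HCT116 cells were cultured in McCoy's 5A with L-glutamine, 10% heat-inactivated FCS and 50 μg/mL gentamicin. After seeding at about 10% confluence and a 24 h recovery, they received drug for 24 h. Drug was washed out and cells were incubated 48 h more before SRB staining. IC50 is the 50% cell-number reduction versus vehicle, from fitted dose–response curves; means of at least two experiments.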

Series [16] addresses Histone deacetylase. Put plainly: Inhibition of HDAC-mediated tubulin deacetylation in human NCI-H460 cells after 3 hrs by Western blot analysis. The format is cell-based. A digest of the protocol: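 Cells (NCI-H460) were treated for 3 h with graded concentrations. The cytoplasmic fraction was collected after HNB/1% NP-40 lysis and centrifugation of nuclei at 2000g. This fraction was resolved by SDS-PAGE and probed for acetylated α-tubulin against α-tubulin and β-actin. Bands were detected by ECL and quantified by densitometry after normalization; IC50 fitted; means of at least two experiments.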

In series [17] the target is Histone deacetylase. Put plainly: Inhibition of HDAC-mediated histone H4 deacetylation in human NCI-H460 cells after 3 hrs by Western blot analysis. The class given is cell-based. A digest of the protocol: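 NCI-H460 cells were plated the day before and treated 3 h across a dose range. Cells were washed with DPBS containing 5 mM NaB and lysed in HNB buffer with 1% NP-40. Histones were acid-extracted from nuclei with 0.4 equiv/L H2SO4 and precipitated with acetone. Blots were probed for acetyl-H4 against total H4. Read-out was ECL and densitometry after normalization; IC50 fitted; means of at least two experiments.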

T1 sequence (Q13547 whole entry): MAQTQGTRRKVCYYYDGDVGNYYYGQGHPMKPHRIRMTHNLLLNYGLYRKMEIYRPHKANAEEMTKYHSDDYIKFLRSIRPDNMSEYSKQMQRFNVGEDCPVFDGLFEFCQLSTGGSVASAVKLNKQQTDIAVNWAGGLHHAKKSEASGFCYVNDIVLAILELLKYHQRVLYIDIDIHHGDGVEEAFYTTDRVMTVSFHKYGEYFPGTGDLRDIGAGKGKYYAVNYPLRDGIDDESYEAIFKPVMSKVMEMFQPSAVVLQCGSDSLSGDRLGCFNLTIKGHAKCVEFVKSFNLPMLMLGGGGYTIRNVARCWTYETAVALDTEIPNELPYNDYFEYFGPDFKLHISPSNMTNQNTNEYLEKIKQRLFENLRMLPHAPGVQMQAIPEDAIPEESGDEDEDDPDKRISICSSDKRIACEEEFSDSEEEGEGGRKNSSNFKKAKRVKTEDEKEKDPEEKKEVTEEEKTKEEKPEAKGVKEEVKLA
Chain of Histone deacetylase 2 (Q92769 whole entry, the tested form may be a part): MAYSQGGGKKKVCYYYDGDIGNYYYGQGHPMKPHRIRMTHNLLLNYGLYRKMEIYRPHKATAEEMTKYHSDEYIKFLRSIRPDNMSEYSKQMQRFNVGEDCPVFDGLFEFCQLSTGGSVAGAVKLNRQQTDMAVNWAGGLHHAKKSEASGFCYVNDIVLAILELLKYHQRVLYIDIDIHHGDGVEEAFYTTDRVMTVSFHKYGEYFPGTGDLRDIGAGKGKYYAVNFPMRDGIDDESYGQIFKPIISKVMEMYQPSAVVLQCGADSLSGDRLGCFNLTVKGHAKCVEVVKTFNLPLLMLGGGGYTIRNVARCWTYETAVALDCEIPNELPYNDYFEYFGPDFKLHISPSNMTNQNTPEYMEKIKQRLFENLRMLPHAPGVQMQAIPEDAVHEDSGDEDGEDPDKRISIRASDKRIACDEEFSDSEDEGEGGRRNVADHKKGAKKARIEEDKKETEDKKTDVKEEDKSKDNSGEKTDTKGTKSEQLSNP

As for `O=C(CCCCCCS)N1CCc2ccccc2C1`, the half-inhibitory concentration (IC50) in [1] was 1750 nM; in series [2], 35800 nM; in series [3], 2930 nM; in series [4], 949 nM. Moreover, the inhibition entry in series [5], in series [6] and in series [7] was “inactive” each time.

In the case of `CC(=O)SCCCCCCC(=O)Nc1ccccc1`, in series [8], the solubility is > 1000 µg/mL.

As for `CCOC(=O)SCCCCCCC(=O)Nc1ccccc1`, the solubility in [8] is > 1000 µg/mL.

In the case of `CC(C)C(=O)SCCCCCCC(=O)Nc1ccccc1`, the solubility in [8] was > 1000 µg/mL.

Take `O=C1CCC[C@@H](C(=O)N[C@H](CCCCCS)C(=O)Nc2ccccc2)N1`: the IC50 in [2] was determined as 17100 nM; in series [9], 9380 nM; in [4], 14200 nM. Also, the inhibition result in series [10], in [5], in series [6] and in [11] was “inactive” each time.

As to `CC(C)(C)OC(=O)N[C@@H](CCCCCS)C(=O)NC1CCCC1`, the IC50 in series [9] amounted to 1120 nM; in series [12], 44000 nM; in series [3], 5210 nM; in series [4], 30700 nM. Besides, the inhibition entry in series [10], in series [5] and in [13] was “inactive” throughout.

On to `CC(=O)SCCCCC[C@H](NC(=O)[C@@H]1CC(=O)N1)C(=O)Nc1ccccc1`, for which the IC50 in series [14] turned out to be 50 nM; in [15], 86 nM; in series [16] it was 50 nM; in [17] it was 31 nM.

Consider `CC(=O)SCCCCC[C@H](NC(=O)[C@@H]1CCCC(=O)N1)C(=O)Nc1ccccc1`, for which the half-maximal inhibitory concentration (IC50) in series [14] amounted to 100 nM; in series [15], 130 nM; in [16], 100 nM; in series [17] it was 100 nM.
